We go through four molecules from ChEMBL document CHEMBL1275433 (Antimicrob Agents Chemother, 2008).

≈ marks a conversion by molar mass, not a printed value.

Test [1] deals with DNA gyrase subunit A/DNA gyrase subunit B (Mycobacterium tuberculosis (strain ATCC 25618 / H37Rv), UniProt P9WG45+P9WG47). In words: Inhibition of Mycobacterium tuberculosis DNA gyrase GyrA/GyrB. In kind it is protein-complex assay. The gist of the method:
(§1)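 Enzyme unit: protein needed for 50% supercoiling of 0.4 μg relaxed pBR322 DNA in 1 h at 37°C. Wild-type and mutant enzymes assayed in parallel on the same day under identical conditions. Repeated two to four times; representative values reported.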

The test system of test [2] is Ehrlichia chaffeensis. In words: Antimicrobial activity against Ehrlichia chaffeensis harboring DNA gyrase GyrA QRDR. It counts as functional.
In test [3] the test system is Helicobacter pylori. Nature of the test: Antimicrobial activity against Helicobacter pylori 2 harboring DNA gyrase GyrA QRDR. In kind it is functional.
Test [4] has as its system Mycolicibacterium smegmatis. Nature of the test: Antimicrobial activity against Mycobacterium smegmatis harboring DNA gyrase GyrB QRDR. It counts as functional, organism-based.
In test [5] the test system is Salmonella typhimurium. In words: Antimicrobial activity against Salmonella enterica Typhimurium harboring DNA gyrase GyrB QRDR. In kind it is functional, Salmonella enterica subsp. enterica serovar Typhimurium.
The target of test [6] is DNA gyrase subunit A/DNA gyrase subunit B (Mycobacterium tuberculosis (strain ATCC 25618 / H37Rv)) (UniProt P9WG45+P9WG47).
The test system of test [7] is Staphylococcus aureus. Nature of the test: Antimicrobial activity against Staphylococcus aureus harboring DNA gyrase GyrA QRDR. It counts as functional, organism-based.
Test [8] concerns Borrelia burgdorferi. Nature of the test: Antimicrobial activity against Borrelia burgdorferi harboring DNA gyrase GyrA QRDR. To be noted: Borreliella burgdorferi. It counts as functional.
Test [9] relates to Bacillus subtilis. Nature of the test: Antimicrobial activity against Bacillus subtilis harboring DNA gyrase GyrB QRDR. In kind it is functional.
Test [10] relates to Methylovorus. Nature of the test: Antimicrobial activity against Methylovorus sp. harboring DNA gyrase GyrB QRDR. In kind it is functional.
Test [11] concerns Haemophilus influenzae. In words: Antimicrobial activity against Haemophilus influenzae harboring DNA gyrase GyrA QRDR. It counts as functional.
Test [12] concerns Neisseria gonorrhoeae. Nature of the test: Antimicrobial activity against Neisseria gonorrhoeae harboring DNA gyrase GyrA QRDR. It counts as functional.
For test [13], the system named is Streptococcus pneumoniae. Nature of the test: Antimicrobial activity against Streptococcus pneumoniae harboring DNA gyrase GyrB QRDR. In kind it is functional, organism-based.
Test [14] concerns Klebsiella oxytoca. In words: Antimicrobial activity against Klebsiella oxytoca harboring DNA gyrase GyrB QRDR. In kind it is functional.
For test [15], the system named is Borrelia burgdorferi. In words: Antimicrobial activity against Borrelia burgdorferi harboring DNA gyrase GyrB QRDR. In kind it is functional. To be noted: Borreliella burgdorferi.
For test [16], the system named is Mycolicibacterium fortuitum. Nature of the test: Antimicrobial activity against Mycobacterium fortuitum harboring DNA gyrase GyrB QRDR. In kind it is functional, organism-based.
For test [17], the system named is Methylovorus. In words: Antimicrobial activity against Methylovorus sp. harboring DNA gyrase GyrA QRDR. In kind it is functional.
Test [18] relates to Haemophilus influenzae. Nature of the test: Antimicrobial activity against Haemophilus influenzae harboring DNA gyrase GyrB QRDR. In kind it is functional.
In test [19] the test system is Helicobacter pylori. Nature of the test: Antimicrobial activity against Helicobacter pylori harboring DNA gyrase GyrB QRDR. It counts as functional.
Test [20] concerns Neisseria gonorrhoeae. In words: Antimicrobial activity against Neisseria gonorrhoeae harboring DNA gyrase GyrB QRDR. It counts as functional.
For test [21], the system named is Ehrlichia chaffeensis. Nature of the test: Antimicrobial activity against Ehrlichia chaffeensis harboring DNA gyrase GyrB QRDR. It counts as functional.
In test [22] the test system is Mycolicibacterium smegmatis. In words: Antimicrobial activity against Mycobacterium smegmatis harboring DNA gyrase GyrA QRDR. In kind it is functional, organism-based.
Test [23] relates to Helicobacter pylori. In words: Antimicrobial activity against Helicobacter pylori 1 harboring DNA gyrase GyrA QRDR. It counts as functional.
Test [24] has as its system Enterococcus faecalis. In words: Antimicrobial activity against Enterococcus faecalis harboring DNA gyrase GyrA QRDR. In kind it is functional.
The subject of test [25] is Escherichia coli. In words: Antimicrobial activity against Escherichia coli harboring DNA gyrase GyrB QRDR. In kind it is functional, organism-based.
Test [26] relates to Bacteroides fragilis. In words: Antimicrobial activity against Bacteroides fragilis harboring DNA gyrase GyrB QRDR. It counts as functional.
The test system of test [27] is Escherichia coli. In words: Antimicrobial activity against Escherichia coli harboring DNA gyrase GyrA QRDR. It counts as functional, organism-based.
The test system of test [28] is Salmonella typhimurium. Nature of the test: Antimicrobial activity against Salmonella enterica Typhimurium harboring DNA gyrase GyrA QRDR. In kind it is functional, Salmonella enterica subsp. enterica serovar Typhimurium.
Test [29] relates to Streptococcus pneumoniae. Nature of the test: Antimicrobial activity against Streptococcus pneumoniae harboring DNA gyrase GyrA QRDR. It counts as functional, organism-based.
The target of test [30] is DNA gyrase (Escherichia coli) (UniProt P0AES6+P0AES4).
Test [31] relates to Pseudomonas aeruginosa. Nature of the test: Antimicrobial activity against Pseudomonas aeruginosa harboring DNA gyrase GyrB QRDR. In kind it is functional, organism-based.
For test [32], the system named is Bacillus subtilis. Nature of the test: Antimicrobial activity against Bacillus subtilis harboring DNA gyrase GyrA QRDR. It counts as functional.
Test [33] has as its system Klebsiella oxytoca. In words: Antimicrobial activity against Klebsiella oxytoca harboring DNA gyrase GyrA QRDR. It counts as functional.
For test [34], the system named is Mycolicibacterium fortuitum. In words: Antimicrobial activity against Mycobacterium fortuitum harboring DNA gyrase GyrA QRDR. It counts as functional, organism-based.
For test [35], the system named is Pseudomonas aeruginosa. In words: Antimicrobial activity against Pseudomonas aeruginosa harboring DNA gyrase GyrA QRDR. In kind it is functional, organism-based.
The test system of test [36] is Bacteroides fragilis. In words: Antimicrobial activity against Bacteroides fragilis harboring DNA gyrase GyrA QRDR. It counts as functional.
The subject of test [37] is Enterococcus faecalis. Nature of the test: Antimicrobial activity against Enterococcus faecalis harboring DNA gyrase GyrB QRDR. In kind it is functional.
Test [38] relates to Staphylococcus aureus. Nature of the test: Antimicrobial activity against Staphylococcus aureus harboring DNA gyrase GyrB QRDR. It counts as functional, organism-based.
A further test addresses DNA gyrase (Escherichia coli, UniProt P0AES4+P0AES6). Nature of the test: Inhibition of Escherichia coli DNA gyrase GyrA/GyrB. In kind it is protein-complex assay. In short, it runs like this:
as §1

Sequence of DNA gyrase subunit A/DNA gyrase subunit B (P9WG45 whole entry): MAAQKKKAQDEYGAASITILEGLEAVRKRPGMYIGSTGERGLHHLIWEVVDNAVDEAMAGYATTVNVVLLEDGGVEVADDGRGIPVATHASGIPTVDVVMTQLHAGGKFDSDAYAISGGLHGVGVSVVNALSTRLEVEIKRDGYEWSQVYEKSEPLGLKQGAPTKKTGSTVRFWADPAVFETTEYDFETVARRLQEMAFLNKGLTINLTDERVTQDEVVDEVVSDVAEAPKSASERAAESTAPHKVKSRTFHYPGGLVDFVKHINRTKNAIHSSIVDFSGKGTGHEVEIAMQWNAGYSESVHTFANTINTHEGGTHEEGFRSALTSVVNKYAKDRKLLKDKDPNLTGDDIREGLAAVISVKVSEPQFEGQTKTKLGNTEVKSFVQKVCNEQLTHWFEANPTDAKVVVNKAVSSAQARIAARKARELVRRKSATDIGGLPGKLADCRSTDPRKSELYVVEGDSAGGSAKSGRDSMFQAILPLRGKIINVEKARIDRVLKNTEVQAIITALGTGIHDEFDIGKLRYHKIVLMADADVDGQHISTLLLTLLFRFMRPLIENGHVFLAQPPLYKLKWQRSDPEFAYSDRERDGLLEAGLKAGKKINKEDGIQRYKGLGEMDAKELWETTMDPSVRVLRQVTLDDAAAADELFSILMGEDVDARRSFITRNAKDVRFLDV
Sequence of DNA gyrase subunit A/DNA gyrase subunit B (P9WG47 whole entry): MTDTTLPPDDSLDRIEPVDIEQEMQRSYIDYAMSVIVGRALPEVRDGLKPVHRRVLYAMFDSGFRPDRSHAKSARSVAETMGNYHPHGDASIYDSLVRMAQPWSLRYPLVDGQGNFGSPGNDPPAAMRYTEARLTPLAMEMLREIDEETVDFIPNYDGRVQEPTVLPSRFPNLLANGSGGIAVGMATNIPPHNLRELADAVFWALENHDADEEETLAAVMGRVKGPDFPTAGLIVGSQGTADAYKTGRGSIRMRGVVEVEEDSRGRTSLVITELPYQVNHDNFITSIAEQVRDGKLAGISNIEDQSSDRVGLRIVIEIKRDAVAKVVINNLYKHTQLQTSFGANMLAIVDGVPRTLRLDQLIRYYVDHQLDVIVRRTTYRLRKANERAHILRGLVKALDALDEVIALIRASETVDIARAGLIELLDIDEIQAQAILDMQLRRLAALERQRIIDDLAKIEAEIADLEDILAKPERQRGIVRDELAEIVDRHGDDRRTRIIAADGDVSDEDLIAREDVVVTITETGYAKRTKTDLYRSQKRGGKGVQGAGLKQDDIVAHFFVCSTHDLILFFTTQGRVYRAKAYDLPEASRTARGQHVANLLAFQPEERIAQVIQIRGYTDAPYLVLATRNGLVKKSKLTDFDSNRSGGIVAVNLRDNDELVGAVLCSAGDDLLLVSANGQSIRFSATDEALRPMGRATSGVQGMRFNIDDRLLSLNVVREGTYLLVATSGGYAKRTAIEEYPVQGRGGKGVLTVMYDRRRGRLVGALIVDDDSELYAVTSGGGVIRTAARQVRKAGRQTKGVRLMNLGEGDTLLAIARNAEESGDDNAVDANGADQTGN

In general, IC50 refers to the midpoint of a concentration-inhibition curve. Read a high IC50 as weaker potency in that assay. The molecule `CCn1cc(C(=O)O)c(=O)c2ccc(C)nc21` [NALIDIXIC ACID] returned an IC50 in [1] of 4750 µM.

Consider `CC1COc2c(N3CCN(C)CC3)c(F)cc3c(=O)c(C(=O)O)cn1c23` (centres undefined) [OFLOXACIN], for which the MIC50 against Ehrlichia chaffeensis [2] was 16 µg/mL (≈ 44.3 µM); against Helicobacter pylori [3], 0.25 µg/mL (≈ 0.692 µM); in test [4], 1 µg/mL (≈ 2.77 µM); with Salmonella typhimurium [5] it was 0.01 µg/mL (≈ 0.0277 µM); in the test on Staphylococcus aureus [7], 0.5 µg/mL (≈ 1.38 µM); in the test on Borrelia burgdorferi [8], 8 µg/mL (≈ 22.1 µM). Also, the MIC50 in the test with Bacillus subtilis [9] came to 0.12 µg/mL (≈ 0.332 µM); against Methylovorus [10] it was 0.8 µg/mL (≈ 2.21 µM); against Haemophilus influenzae [11], 0.01 µg/mL (≈ 0.0277 µM); in the test on Neisseria gonorrhoeae [12], 0.008 µg/mL (≈ 0.0221 µM); in the test on Streptococcus pneumoniae [13], 1 µg/mL (≈ 2.77 µM); in the test with Klebsiella oxytoca [14] it was 0.01 µg/mL (≈ 0.0277 µM). The MIC50 with Borrelia burgdorferi [15] is 8 µg/mL (≈ 22.1 µM); in [16], 0.06 µg/mL (≈ 0.166 µM); against Methylovorus [17] it was 0.8 µg/mL (≈ 2.21 µM); against Haemophilus influenzae [18] it was 0.012 µg/mL (≈ 0.0332 µM); in the test with Helicobacter pylori [19], 0.25 µg/mL (≈ 0.692 µM); with Neisseria gonorrhoeae [20], 0.008 µg/mL (≈ 0.0221 µM). For the same molecule, the MIC50 with Ehrlichia chaffeensis [21] stood at 16 µg/mL (≈ 44.3 µM); in test [22], 1 µg/mL (≈ 2.77 µM); against Helicobacter pylori [23], 0.06 µg/mL (≈ 0.166 µM); in the test on Enterococcus faecalis [24] it was 1 µg/mL (≈ 2.77 µM); with Escherichia coli [25], 0.01 µg/mL (≈ 0.0277 µM); in the test with Bacteroides fragilis [26] it was 4 µg/mL (≈ 11.1 µM). The MIC50 against Escherichia coli [27] is 0.01 µg/mL (≈ 0.0277 µM); with Salmonella typhimurium [28], 0.01 µg/mL (≈ 0.0277 µM); against Streptococcus pneumoniae [29] it was 1 µg/mL (≈ 2.77 µM); against Pseudomonas aeruginosa [31], 0.25 µg/mL (≈ 0.692 µM); with Bacillus subtilis [32], 0.12 µg/mL (≈ 0.332 µM); against Klebsiella oxytoca [33] it was 0.01 µg/mL (≈ 0.0277 µM). The MIC50 in test [34] was found to be 0.06 µg/mL (≈ 0.166 µM); against Pseudomonas aeruginosa [35], 0.25 µg/mL (≈ 0.692 µM); against Bacteroides fragilis [36], 4 µg/mL (≈ 11.1 µM); against Enterococcus faecalis [37] it was 1 µg/mL (≈ 2.77 µM); against Staphylococcus aureus [38], 0.5 µg/mL (≈ 1.38 µM). In addition, the IC50 in test [4] is 10 µg/mL (≈ 27.7 µM); with Staphylococcus aureus [7], 10 µg/mL (≈ 27.7 µM); in the test with Streptococcus pneumoniae [13], 40 µg/mL (≈ 111 µM); in test [1], 28 µM; in test [16], 1 µg/mL (≈ 2.77 µM); in test [22], 10 µg/mL (≈ 27.7 µM). Moreover, the IC50 came out at 0.3 µg/mL (≈ 0.83 µM) in the test on Escherichia coli [25]; 0.3 µg/mL (≈ 0.83 µM) in the test with Escherichia coli [27]; 40 µg/mL (≈ 111 µM) in the test on Streptococcus pneumoniae [29]; 0.5 µg/mL (≈ 1.38 µM) in the test on Pseudomonas aeruginosa [31]; 1 µg/mL (≈ 2.77 µM) in test [34]; 0.5 µg/mL (≈ 1.38 µM) with Pseudomonas aeruginosa [35]. In the test with Staphylococcus aureus [38], this molecule gave an IC50 of 10 µg/mL (≈ 27.7 µM). Further, the CC25 in test [6] stood at 7 µM; in test [30], 0.2 µM.

Regarding `CCn1cc(C(=O)O)c(=O)c2cc(F)c(N3CCNCC3)nc21` [ENOXACIN], the IC50 came to 14 µM at DNA gyrase and 156 µM in [1].

Regarding `COc1c(N2C[C@@H]3CCCN[C@@H]3C2)c(F)cc2c(=O)c(C(=O)O)cn(C3CC3)c12` [MOXIFLOXACIN], the CC25 in test [6] was found to be 2 µM.
